Data set [1] concerns NIH3T3. In words: Induction of autophagy in mouse NIH/3T3 cells assessed as increase in LC3-2 to actin ratio at 25 to 100 uM after 4 hrs by immunoblot analysis. Type of data set: functional, cell-based. In a few lines:
(§1)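 Mouse embryo NIH3T3 fibroblasts seeded at 3.3 × 10^5 cells/ml at 37°C, 5% CO2; after 24 h the medium was changed and compounds added in DMSO at 25, 50 or 100 μM final. Controls were DMSO vehicle and 5 μM rapamycin. After 4 h at 37°C, cells were lysed in RIPA buffer and run on SDS-PAGE. Blots were probed for LC3, p62 and actin, and band signal ratios were quantified. Mean ± SD of triplicate.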

Data set [2] deals with NIH3T3. In words: Induction of autophagy in mouse NIH/3T3 cells assessed as increase in LC3-2 to LC3-1 ratio at 25 to 100 uM after 4 hrs by immunoblot analysis. Type of data set: functional, cell-based. In a few lines:
as §1
A general note: Immunoblotting shows a protein as a band on a membrane.

For data set [3], the system named is NIH3T3. In words: Induction of autophagy in mouse NIH/3T3 cells assessed as increase in LC3-2 to LC3-1 ratio after 4 hrs by immunoblot analysis. The format is functional, cell-based. In a few lines:
as §1

In data set [4] the test system is NIH3T3. Nature of the data set: Induction of apoptosis in mouse NIH/3T3 cells assessed as cell shrinkage at 100 uM measured after 4 hrs. The format is functional, cell-based.
The subject of data set [5] is NIH3T3. In words: Cytotoxicity against mouse NIH/3T3 cells assessed as reduction in cell viability at 25 to 100 uM after 4 hrs by CCK8 assay. Type of data set: cell-based. The note with it: nih3t3, 4 h. An outline of the steps:
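NIH3T3 cells counted by trypan blue exclusion, set to 0.53 × 10^4 cells/ml, and dosed at 25, 50 or 100 μM final (DMSO 0.1%). After 4 h at 37°C under CO2, CCK-8 reagent was added and incubation continued […]. Viable cells were read as OD450 against the DMSO control, mean ± SD of triplicate.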
For orientation: Tetrazolium assays rely on reduction of a dye to a coloured formazan, in cell work by metabolically active cells.

Data set [6] concerns NIH3T3. In words: Induction of autophagy in mouse NIH/3T3 cells assessed as increase in LC3-2 to actin ratio after 4 hrs by immunoblot analysis. Type of data set: functional, cell-based. In a few lines: as §1
The subject of data set [7] is NIH3T3. In words: Induction of autophagy in mouse NIH/3T3 cells assessed as upregulation of p62 expression after 4 hrs by immunoblot analysis. The format is functional, cell-based. An outline of the steps: as §1
For data set [8], the system named is NIH3T3. Nature of the data set: Induction of autophagy in mouse NIH/3T3 cells assessed as upregulation of p62 expression at 25 to 100 uM after 4 hrs by immunoblot analysis. Type of data set: functional, cell-based. An outline of the steps: (§2)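 NIH3T3 mouse embryo fibroblasts seeded at 3.3 × 10^5 cells/ml, cultured 24 h at 37°C/5% CO2, medium changed, then given compound in DMSO at final 25, 50, 100 μM for 4 h at 37°C. DMSO vehicle control; 5 μM rapamycin positive control. Cells lysed in RIPA, SDS-PAGE immunoblot for LC3, SQSTM1/p62, actin; band signals quantified as relative ratios. Mean ± SD of triplicates.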

For data set [9], the system named is NIH3T3. In words: Inhibition of autophagy in mouse NIH/3T3 cells assessed as decrease in LC3-2 to LC3-1 ratio after 4 hrs by immunoblot analysis. The format is functional, cell-based. In a few lines:
as §2

Data set [10] concerns NIH3T3. In words: Inhibition of autophagy in mouse NIH/3T3 cells assessed as decrease in LC3-2 to actin ratio after 4 hrs by immunoblot analysis. The format is functional, cell-based. In a few lines:
as §2

The subject of data set [11] is NIH3T3. Nature of the data set: Induction of autophagy in mouse NIH/3T3 cells assessed as upregulation of p62 expression after 6 hrs by immunoblot analysis. The format is functional, cell-based.
The test system of data set [12] is NIH3T3. In words: Modulation of autophagy in mouse NIH/3T3 cells assessed as effect on p62 expression at 25 to 100 uM after 4 hrs by immunoblot analysis. The format is functional, cell-based. In a few lines: as §1
The subject of data set [13] is NIH3T3. Nature of the data set: Induction of apoptosis in mouse NIH/3T3 cells assessed as cell shrinkage at 50 to 100 uM measured after 4 hrs. The format is functional, cell-based.
In data set [14] the test system is NIH3T3. In words: Modulation of autophagy in mouse NIH/3T3 cells assessed as effect on LC3-2 to LC3-1 ratio at 25 to 100 uM after 4 hrs by immunoblot analysis. Type of data set: functional, cell-based. An outline of the steps:
as §1

Data set [15] deals with NIH3T3. In words: Modulation of autophagy in mouse NIH/3T3 cells assessed as effect on LC3-2 to actin ratio at 25 to 100 uM after 4 hrs by immunoblot analysis. Type of data set: functional, cell-based. In a few lines: as §1

Each structure is given as a SMILES string. Active and inactive are the calls of the source. The rule behind the calls is not given here.

With `CCCC[C@@H](O)[C@H]1O[C@H]1C(N)=O`, the result in data set [1] and in [2] was inactive.
For the compound `CCCCCCC(=O)[C@H]1O[C@H]1C(N)=O`, the Activity result in data set [3] was “Dose-dependent effect”; in [5], “Toxic”; in [6] it was “Dose-dependent effect”; in data set [7], “Dose-dependent effect”. Further, in data set [4], the result was Active.
`C/C=C/C/C=C/CCC(=O)[C@H]1O[C@H]1C(N)=O` [CERULENIN]: the Activity entry in [5] is listed as “Toxic”. For the same compound, the outcome in [8] was Active. Moreover, the inhibition result in data set [9] and in data set [10] was “Dose-dependent effect” in each case.
With `CCCCC(=O)[C@H]1O[C@H]1C(=O)N(C)C`, the outcome in data set [1] and in data set [2] was inactive.
Turning to `CCCCC1(O)NC(=O)[C@H]2O[C@H]21` (stereo partly drawn), the result in data set [1] and in data set [2] was inactive.
On to `CCCC[C@@]1(O)NC(=O)[C@@H]2O[C@@H]21`, for which the Activity entry in data set [5] was “Toxic”. Further, the result in data set [1], in [11] and in data set [2] was Active. For the same compound, the outcome in data set [12] and in data set [13] was inactive.
For the compound `CCCCCCCCC(=O)[C@H]1O[C@H]1C(N)=O`, the Activity result in data set [5] is recorded as “Toxic”. Moreover, the result in data set [8] and in [13] was Active. Besides, the inhibition result in data set [9] and in data set [10] was “Dose-dependent effect” each time.
Consider `CCCCC(=O)CCC(N)=O`, for which the result in data set [1] and in data set [2] was inactive.
For `CCCC[C@]1(OC)NC(=O)[C@@H]2O[C@@H]21`, the result in data set [1] and in data set [2] was inactive.
For `CCCCCCCCCCC(=O)[C@H]1O[C@H]1C(N)=O`, in data set [5], the Activity entry was “Toxic”. In addition, the outcome in data set [14] and in data set [15] was inactive.

For the origin of these results see ChEMBL document CHEMBL4152372, “Novel autophagy modulators: Design and synthesis of (+)-epogymnolactam analogues and structure-activity relationship” (Bioorg Med Chem, 2018).
